Here are results for one molecule from publication PMC9308755 (Chemmedchem, 2022).

Series [1] can be described thus: Human liver microsome stability. The class given is in vitro ADME. The conditions noted are these: liver microsomes. In general terms: Microsomes from liver hold many membrane-bound enzymes, among them those of drug oxidation.
Series [2] can be described thus: Mouse plasma protein binding. The class given is in vitro ADME.
Series [3] is described as follows: In vivo rat cassette PK.
Series [4] addresses T1, mouse TRPC5 (Mus musculus, UniProt Q9QX29).
T1 sequence (Q9QX29 1-975): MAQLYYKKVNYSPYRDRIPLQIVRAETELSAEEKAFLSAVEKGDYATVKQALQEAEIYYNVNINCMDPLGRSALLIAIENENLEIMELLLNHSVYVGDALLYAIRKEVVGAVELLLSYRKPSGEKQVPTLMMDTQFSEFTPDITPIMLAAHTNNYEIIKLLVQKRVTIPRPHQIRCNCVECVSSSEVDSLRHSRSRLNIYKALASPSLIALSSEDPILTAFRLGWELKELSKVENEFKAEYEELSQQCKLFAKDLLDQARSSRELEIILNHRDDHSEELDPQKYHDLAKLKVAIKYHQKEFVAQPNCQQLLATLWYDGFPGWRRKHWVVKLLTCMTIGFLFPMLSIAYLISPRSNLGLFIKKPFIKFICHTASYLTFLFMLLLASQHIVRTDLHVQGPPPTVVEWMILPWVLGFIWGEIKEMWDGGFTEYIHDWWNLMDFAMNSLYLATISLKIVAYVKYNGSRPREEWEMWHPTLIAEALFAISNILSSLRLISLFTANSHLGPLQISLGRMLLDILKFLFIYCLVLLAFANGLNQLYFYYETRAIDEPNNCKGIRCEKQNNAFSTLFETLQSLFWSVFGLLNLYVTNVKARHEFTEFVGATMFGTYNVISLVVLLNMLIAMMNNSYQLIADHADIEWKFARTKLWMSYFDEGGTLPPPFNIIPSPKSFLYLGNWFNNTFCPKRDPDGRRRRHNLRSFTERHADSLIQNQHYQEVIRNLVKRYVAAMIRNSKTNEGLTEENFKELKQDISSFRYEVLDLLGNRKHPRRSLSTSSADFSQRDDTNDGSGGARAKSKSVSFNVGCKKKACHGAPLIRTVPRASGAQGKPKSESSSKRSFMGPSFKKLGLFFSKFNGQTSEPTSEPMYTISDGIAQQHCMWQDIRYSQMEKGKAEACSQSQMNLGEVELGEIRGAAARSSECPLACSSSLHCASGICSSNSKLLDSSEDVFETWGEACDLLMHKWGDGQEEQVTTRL
In words: Syncropatch automated patch clamp, inhibition of riluzole-induced TRPC5 currents. The class given is cell-based. Conditions: TRPC5 IC50, riluzole (30 μM)-induced TRPC5 current; Syncropatch. The procedure, abridged:
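Doxycycline-induced (0.5–1 μg/mL, 3 days) Flp-In T-REx-293 cells stably expressing mouse TRPC5, used in automated patch clamp. 200 ms ramps from −100 to +100 mV every 5–10 s. 30 μM riluzole activates currents and stays present with compound. Only cells with doubly-rectifying currents kept. % inhibition compares 3 ramps after vs before compound, normalized to a reference inhibitor at 3 μM. IC50 from three-parameter fit.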

The nature of series [5]: Mouse liver microsome stability. The conditions noted are these: liver microsomes. The class given is in vitro ADME.
Series [6] can be described thus: Human plasma protein binding. In kind it is in vitro ADME.
The mark [7] stands for this setting: rat, in vivo, intravenous, 0.25 mg/kg.

As usually defined, the CLint scaled is the rate of metabolic loss divided by the concentration. The low end stands for slow turnover, the high end for rapid turnover. As a reminder, the fraction unbound is the share of the substance not bound to proteins or other matrix. Low readings indicate extensive binding, high ones weak binding. What is called Kp is tissue or fluid exposure divided by exposure in the circulation. Broadly, the MRT inf is the average time that molecules of a dose stay in the body. For orientation: Vd means the apparent volume that relates the amount in the body to the concentration in plasma or blood. Lower therefore signals confinement near the circulation. Usually clearance stands for a measure of how efficiently the substance is removed, as volume per time. A low value points to a low capacity for elimination. By half-life is commonly meant how long it takes for the measured level to halve. Low values mean fast loss, high ones slow loss. The AUC is concentration integrated over time. The low end stands for less exposure, the high end for more exposure. What is called IC50 is the concentration that inhibits the measured activity by half. In series [1], `N#Cc1cc(Cn2c(N3CCCC3)nc3ccccc32)ccc1F` [9 o, 2‐Fluoro‐5‐((2‐(pyrrolidin‐1‐yl)‐1H‐benzo[d]imidazol‐1‐yl)methyl)benzonitrile] came in with a CLint scaled of 38.1 mL/min/kg and a hCLHEP of 13.2 mL/min/kg. Besides, in series [2], the fraction unbound amounted to 0.053. Also, the Brain in series [3] (Rat cassette (0.25 mpk), brain level for Kp) was determined as 41.8. In addition, the Plasma in series [3] (Rat cassette (0.25 mpk), plasma level for Kp) worked out at 69.7. The molecule further showed a Kp in series [3] (rat, brain/plasma, intravenous, 0.25 mpk) of 0.6. Also, in series [3] (setting [7]), the C0 turned out to be 221 ng/mL, the MRT inf worked out at 38.5 min, the Vd came out at 1.8 L/kg and the clearance was 61.3 mL/min/kg. For the same molecule, the half-life in series [3] (setting [7]) is 38.4 min. Also, the AUC in series [3] (rat, plasma, intravenous, 0.25 mg/kg) came to 262 ng·h/mL. The same molecule yielded a half-inhibitory concentration (IC50) in series [4] of 540 ± 230 nM. In series [5], this molecule came in with a CLint scaled of 370 mL/min/kg and a mCLHEP of 72.5 mL/min/kg. In series [6], this molecule returned a fraction unbound of 0.068.
